ChEMBL document CHEMBL5038600, “Discovery of M-1121 as an Orally Active Covalent Inhibitor of Menin-MLL Interaction Capable of Achieving Complete and Long-Lasting Tumor Regression” (J Med Chem, 2021)
Activity calls are given as the source filed them. The calls are words filed in the database; no cut-off is given here.

How the values were obtained:
[1] = biological target: T1, Menin (Homo sapiens) (UniProt O00255); assay: Binding affinity to recombinant human menin protein assessed as covalent complex formation incubated for 1 hrs by LC/MS analysis; design: concentration or dose not given beside the values
T1 sequence (whole entry): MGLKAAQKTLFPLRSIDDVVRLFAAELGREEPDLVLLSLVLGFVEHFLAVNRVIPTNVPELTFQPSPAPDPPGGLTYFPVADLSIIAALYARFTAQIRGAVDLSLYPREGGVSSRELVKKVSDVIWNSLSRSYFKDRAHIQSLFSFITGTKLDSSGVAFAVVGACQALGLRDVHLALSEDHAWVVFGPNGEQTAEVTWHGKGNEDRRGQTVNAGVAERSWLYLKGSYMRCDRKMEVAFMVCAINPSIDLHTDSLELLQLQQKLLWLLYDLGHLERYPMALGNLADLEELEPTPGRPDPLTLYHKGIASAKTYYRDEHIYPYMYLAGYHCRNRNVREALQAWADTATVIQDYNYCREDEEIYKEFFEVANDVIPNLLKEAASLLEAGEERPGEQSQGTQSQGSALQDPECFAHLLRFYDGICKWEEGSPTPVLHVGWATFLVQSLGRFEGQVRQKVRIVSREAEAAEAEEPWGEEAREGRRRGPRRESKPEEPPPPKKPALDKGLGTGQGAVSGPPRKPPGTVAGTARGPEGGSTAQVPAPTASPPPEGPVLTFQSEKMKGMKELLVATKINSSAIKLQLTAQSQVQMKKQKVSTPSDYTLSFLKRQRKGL
Outline: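 Menin (25 mg/mL in 25 mM Tris pH 8.0, 150 mM NaCl, 5 mM DTT) incubated with compound at a 1:1.2 protein:compound molar ratio for 1 h or overnight at 4 °C. Diluted to 1 mg/mL, then reverse-phase C4 LC with a 5–100% MeCN/0.2% formic acid gradient and Q-TOF mass spectrometry to detect the covalent adduct.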

[2] = biological target: T1, Menin (Homo sapiens); assay: Binding affinity to recombinant human menin protein assessed as covalent complex formation measured after overnight incubation by LC/MS analysis; design: concentration or dose not given beside the values
[3] = Clearance in C57BL/6 mouse at 1 mg/kg, iv; assay type: ADME, organism-based; conditions: in vivo
Outline: (§1)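 Female C57BL/6 mice, single IV dose of 1 mg/kg given as a solution in 10% NMP, 10% Solutol HS15 and 80% saline. Parameters come from the plasma concentration–time profile.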

[4] = AUC (0 to infinity) in C57BL/6 mouse at 1 mg/kg, iv; assay type: ADME, organism-based; design: time infinity, route intravenous, dose 1 mg/kg; conditions: in vivo; outline: as §1
[5] = Cmax in C57BL/6 mouse at 5 mg/kg, po; assay type: ADME, organism-based; design: route oral, dose 5 mg/kg; conditions: in vivo
Outline: (§2)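 Female C57BL/6 mice, single oral dose of 5 mg/kg in 0.5% methyl cellulose + 0.2% Tween 80 (w/w). Bioavailability is calculated against the 1 mg/kg IV arm.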

[6] = Oral bioavailability in C57BL/6 mouse at 5 mg/kg; assay type: ADME, organism-based; conditions: in vivo; outline: as §2
[7] = tested on: SEM cells; assay: Anti-proliferative activity against human SEM cells harboring MLL/AF4 fusion protein assessed as cell growth inhibition measured after 4 days by Cell Titre Glo Luminescent Cell viability assay; assay type: functional, cell-based; conditions: 96 h
Outline: (§3)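 Leukemia lines plated in triplicate in RPMI 1640 at 37 °C, 5% CO2. 9-point dose response from 10 μM top concentration with 1:3 serial dilutions, 0.1% DMSO final; DMSO vehicle control column. Cellular ATP read by CellTiter-Glo at day 0 and after 4 days. Averages from three independent experiments.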

[8] = tested on: KOPN-8; assay: Anti-proliferative activity against human KOPN-8 cells harboring MLL/ENL fusion protein assessed as cell growth inhibition measured after 4 days by Cell Titre Glo Luminescent Cell viability assay; assay type: functional, cell-based; conditions: KOPN-8, 96 h; outline: as §3
[9] = tested on: RS4-11; assay: Anti-proliferative activity against human RS4-11 cells harboring MLL/AF4 fusion protein assessed as cell growth inhibition measured after 4 days by Cell Titre Glo Luminescent Cell viability assay; assay type: functional, cell-based; conditions: RS4-11, 96 h; outline: as §3
[10] = tested on: K562; assay: Anti-proliferative activity against human K562 cells harboring MLL wild-type protein assessed as cell growth inhibition measured after 4 days by Cell Titre Glo Luminescent Cell viability assay; assay type: functional, cell-based; conditions: K562, 96 h; outline: as §3
[11] = tested on: MEG-01; assay: Anti-proliferative activity against human MEG-01 cells harboring MLL wild-type protein assessed as cell growth inhibition measured after 4 days by Cell Titre Glo Luminescent Cell viability assay; assay type: functional, cell-based; conditions: MEG-01, 96 h; outline: as §3
[12] = GSH reactivity in pH 7.4 assessed as conjugation half life at pH 7.4; assay type: physicochemical
[13] = Protein binding in rat plasma at 1 uM incubated for 5 hrs by liquid chromatography-tandem mass spectrometry; assay type: ADME, cell-free
Outline: (§4)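 Equilibrium dialysis: plasma spiked at 1 μM against dialysis buffer, shaken 5 h at 37 °C, with warfarin and quinidine (1 μM) as controls. Samples matrix-matched, quenched with acetonitrile containing imipramine internal standard, and analysed by LC-MS/MS. Percent bound computed from peak area ratios.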

[14] = Protein binding in mouse plasma at 1 uM incubated for 5 hrs by liquid chromatography-tandem mass spectrometry; assay type: ADME, cell-free; outline: as §4
[15] = Toxicity in SCID mouse xenografted with human MV4-11 cells assessed as change weight loss at 100 mg/kg, po administered daily for 26 days; assay type: organism-based; conditions: in vivo, 624 h, time 26 day
Outline: (§5)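 Female C.B-17 SCID mice bearing subcutaneous MV4;11 flank tumors (5×10^6 cells with Matrigel 1:1), treated once tumors averaged about 100 mm3. Dosed 100 mg/kg daily by oral gavage for 26 days in 0.5% MC + 0.2% Tween 80 vehicle. Body weight measured daily.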

[16] = Toxicity in SCID mouse xenografted with human MV4-11 cells assessed as signs of toxicity at 100 mg/kg, po administered daily for 26 days; assay type: organism-based; conditions: in vivo, 624 h, time 26 day; outline: as §5
[17] = tested on: MV4-11; assay: Anti-tumor activity against human MV4-11 cells xenografted in SCID mouse assessed as tumor regrowth at 300 mg/kg, po qd administered daily for 15 days; assay type: functional, organism-based; conditions: time 15.0 day
Outline: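 Female C.B-17 SCID mice, 5–6 weeks old, implanted subcutaneously in the right flank with 5×10^6 MV4;11 cells in 1:1 Matrigel. Randomized at about 200 mm3. Dosed 300 mg/kg by oral gavage once daily for 15 days in 0.5% MC (400 cP) + 0.2% Tween 80 at 10 mL/kg. Body weight measured daily; caliper volume (0.5×W×W×L) three times weekly.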

[18] = tested on: MV4-11; assay: Anti-tumor activity against luciferase-tagged human MV4-11 cells xenografted in NCG mouse assessed as induction of CD11b protein in human CD45+ cells at 150 mg/kg, po administered daily for 4 days measured after 48 hrs by qRT-PCR analysis; assay type: functional, organism-based; conditions: time 4.0 day, in the assay text read “flow cytometry analysis” for “qRT-PCR analysis”
Outline: (§6)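 Female NCG mice, 5–6 weeks old, given 5×10^6 luciferase-tagged MV4;11 cells IV via tail vein. Randomized at log-phase disease (day 27). Dosed 150 mg/kg oral gavage daily for 4 days in MC/Tween 80 vehicle. Read-outs 48 h after the last dose, five mice per group, mean ± SEM: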

[19] = tested on: MV4-11; assay: Anti-tumor activity against luciferase-tagged human MV4-11 cells xenografted in NCG mouse assessed as decreased intensity of whole body bioluminescence signal at 150 mg/kg, po administered daily for 4 days measured after 48 hrs by bioluminescence analysis; assay type: functional, organism-based; conditions: time 4.0 day; outline: as §6
[20] = Toxicity in NCG mouse xenografted with luciferase-tagged MV4-11 cells assessed as change in body weight at 150 mg/kg, po administered daily for 4 days measured after 48 hrs; assay type: organism-based; conditions: in vivo, 96 h, time 4 day; outline: as §6

For `C=CC(=O)N1C[C@@H]2C[C@H]1CN2S(=O)(=O)c1ccc(N2CC(CN3CCC([C@@](CN4CCC4)(c4cccc(F)c4)[C@H]4CCC[C@@H]4NC(=O)OC)CC3)(OC)C2)cc1`, the Activity [1] was 66%, the Activity [2] was 100% and the clearance [3] was 0.945 mL/min/kg. For the same compound, the AUC(0-inf) [4] was 17600 ng·h/mL, the Cmax [5] was 4150 ng/mL and the F [6] was 49.4%. For the same compound, the IC50 [7] was 51 nM, the IC50 [8] was 110 nM and the IC50 [9] was 1000 nM. For the same compound, the IC50 [10] was > 10000 nM, the IC50 [11] was > 10000 nM and the t1/2 [12] was 1.48 h. For the same compound, the PPB [13] was 87.5%, the PPB [14] was 99.3% and the Activity [15] was “Non-Toxic”. The Activity [16] was “Non-Toxic”, the Activity [17] was “Active” and the Activity [18] was “Active”. The Activity [19] was “Active” and the Activity [20] was “Non-Toxic”.
